{"data": "Measured values pooled from the literature", "target": "Casein kinase II subunit alpha (CSNK2A1, Homo sapiens, UniProt P68400)"}
{"Structure (SMILES)": "Nc1ncc2c(n1)-c1c([nH]c3ccc(C#CC4CC4)cc13)CCCC2", "observed": "binding", "method": "competition with immobilised ligand", "concentration": "1 µM", "remaining binding": "79%"}
{"Structure (SMILES)": "CSc1cccnc1N1CCN(Cc2nc3ccccc3[nH]2)CC1", "observed": "cell-free assay", "method": "competition with immobilised ligand", "concentration": "1 µM", "remaining binding": "81%"}
{"Structure (SMILES)": "Cc1cnc(Nc2ccc(C(=O)N3CCC(N4CCCC4)CC3)cc2)nc1-c1cc2ccccc2s1", "observed": "binding", "method": "competition with immobilised ligand", "concentration": "1 µM", "remaining binding": "0.5%"}
{"Structure (SMILES)": "c1cncc(-c2cccc(Nc3nccc(NC4CCCCC4)n3)c2)c1", "observed": "binding", "method": "competition with immobilised ligand", "concentration": "10 µM", "remaining binding": "72%"}
{"Structure (SMILES)": "CC(=O)N1CCC(c2ccc(C(=O)NC(=N)N)cc2C(F)(F)F)CC1", "observed": "cell-free assay", "method": "competition with immobilised ligand", "concentration": "1 µM", "remaining binding": "95%"}
{"Structure (SMILES)": "Cc1cnn2ncc(-c3ccnc(N(C)C)n3)c2c1", "observed": "binding", "concentration": "1 µM", "remaining binding": "86%"}
{"Structure (SMILES)": "N#CC1(c2ccccn2)CCN(Cc2cc(C(=O)N3CCCC3)c(=O)n3ccccc23)CC1", "observed": "cell-free assay", "method": "competition with immobilised ligand", "concentration": "1 µM", "remaining binding": "100%"}
{"Structure (SMILES)": "O=C(c1ccc(Nc2nccc(-c3cc4ccccc4s3)n2)cc1)N1CCC(N2CCCC2)CC1", "observed": "binding", "method": "competition with immobilised ligand", "concentration": "1 µM", "remaining binding": "23%"}
{"Structure (SMILES)": "CN(C)c1nccc(-c2cnn3ncccc23)n1", "observed": "binding", "concentration": "1 µM", "remaining binding": "39%"}
{"Structure (SMILES)": "O=C(NCCCN1CCOCC1)c1ccc(Nc2nccc(-c3cc4ccccc4s3)n2)cc1", "observed": "binding", "method": "competition with immobilised ligand", "concentration": "1 µM", "remaining binding": "37%"}
{"Structure (SMILES)": "CN(CCCC(F)(F)F)c1nccc(-c2cnn3ncccc23)n1", "observed": "binding", "concentration": "1 µM", "remaining binding": "66%"}
{"Structure (SMILES)": "Cn1nc(C(F)(F)F)cc1-c1cnc(N2CCc3cc(S(=O)(=O)Nc4c(F)cc(Cl)cc4F)cc(N4CCCC4=O)c32)nc1", "observed": "cell-free assay", "method": "competition with immobilised ligand", "concentration": "1 µM", "remaining binding": "65%"}
{"Structure (SMILES)": "CC1CCCN1c1nccc(-c2cnn3ncccc23)n1 (centres unmarked)", "observed": "binding", "concentration": "1 µM", "remaining binding": "90%"}
{"Structure (SMILES)": "CN(C(=O)c1ccccc1)c1cc(N(C)c2ccc3c(c2)CCc2ccc(C(=O)NCCN4CCOCC4)cc2C3=O)ccc1F", "observed": "cell-free assay", "method": "competition with immobilised ligand", "concentration": "1 µM", "remaining binding": "100%"}
{"Structure (SMILES)": "O=C(Nc1c[nH]nc1C(=O)NC1CCNCC1)c1cc(F)cc(F)c1", "observed": "binding", "method": "competition with immobilised ligand", "concentration": "1 µM", "remaining binding": "100%"}
{"Structure (SMILES)": "COc1ncc2cc3ccccc3nc2c1C#N", "observed": "cell-free assay", "method": "competition with immobilised ligand", "concentration": "5 µM", "remaining binding": "92%"}
{"Structure (SMILES)": "N[C@H]1CCN(c2nccc(-c3cnn4ncccc34)n2)C1", "observed": "binding", "concentration": "1 µM", "remaining binding": "89%"}
{"Structure (SMILES)": "COc1cnc(Nc2cccc(S(N)(=O)=O)c2)nc1N1CCN(c2ccccc2)CC1", "observed": "binding", "method": "competition with immobilised ligand", "concentration": "1 µM", "remaining binding": "71%"}
{"Structure (SMILES)": "C[C@@H]1CCN(c2nccc(-c3cnn4ncccc34)n2)C1", "observed": "binding", "concentration": "1 µM", "remaining binding": "89%"}
{"Structure (SMILES)": "O=S(=O)(NC1CCC(c2cc(F)ccc2F)(S(=O)(=O)c2ccc(Cl)cc2)CC1)C(F)(F)F (centres unmarked)", "observed": "cell-free assay", "method": "competition with immobilised ligand", "concentration": "1 µM", "remaining binding": "85%"}
